In the library only some 0.72% were active in any assay of this set; here they are far more common.
mIAP block = inhibitors of mouse IAP, primary screen, biochemical, luminescence, uHTS | intestinal alkaline phosphatase [Mus musculus] | purified mouse IAP, CDP-Star luminescence, 30 min | inhibition, % at 10 µM | 330,000 compounds, 0.2% hits | AID 2806, 2010;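 active = inhibition of at least 40% at 10 µM in the primary screen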
bIAP activator = bovine intestinal alkaline phosphatase activators, primary screen, biochemical, bovine IAP, CDP-star luminescence | 200,000 compounds, 0.17% hits | purified bovine IAP, 30 min; hits give high values; fold of DMSO-control signal, blank-subtracted | activation factor at 20 µM | alkaline phosphatase, intestinal [Bos taurus];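 active = activation factor of 2 or more at 20 µM, a signal rise over negative controls twice the positive control's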
mIAP act = activators of mouse IAP, primary screen, biochemical, luminescence, uHTS; activation factor at 10 µM; intestinal alkaline phosphatase [Mus musculus]; muIAP, CDP-Star luminescence, 30 min; hits give high values; 1 = vehicle-only enzyme signal, 0 = enzyme-free wells; 330,000 compounds, 0.24% hits;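 active = activation factor of at least 2 at 20 µM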
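Assay system: mouse IAP enzyme; Reagent: CDP-Star chemiluminescent phosphatase substrate; Compound: DMSO-dissolved test compounds; Incubation: 30 min, room temperature; Technique: luminescence from enzymatic CDP-Star hydrolysis; Controls: DMSO-only wells and no-enzyme negative control.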
bIAP inhibitor = bovine intestinal alkaline phosphatase inhibitors, primary screen, selectivity assay for TNAP inhibitor project, biochemical, bovine IAP, CDP-star luminescence | alkaline phosphatase, intestinal [Bos taurus] | purified bovine IAP, 30 min | inhibition, % at 20 µM | 190,000 tested, under 10 active | AID 1019, 2008;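 active = over 50% inhibition of intestinal alkaline phosphatase at 20 µM in the single-dose screen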
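Assay system: bovine IAP enzyme; medium: DEA buffer 100 mM, pH 9.8, with MgCl2 1.0 mM, ZnCl2 0.02 mM; doses: 20 µM single dose; incubation: enzyme reaction for 30 min at room temperature; detection: CDP-star luminescence signal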
hIAP act = human IAP activators, primary screen, biochemical, luminescence, uHTS. activation factor at 10 µM. purified human IAP, CDP-Star luminescence, 30 min; hits give high values; 1 = vehicle-only enzyme, 0 = enzyme-free background. Intestinal-type alkaline phosphatase (Homo sapiens), P09923. 330,000 compounds, 0.16% hits;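 active = activation factor of the enzyme at least 2-fold when tested at 20 µM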
Target sequence (P09923 whole entry, looked up): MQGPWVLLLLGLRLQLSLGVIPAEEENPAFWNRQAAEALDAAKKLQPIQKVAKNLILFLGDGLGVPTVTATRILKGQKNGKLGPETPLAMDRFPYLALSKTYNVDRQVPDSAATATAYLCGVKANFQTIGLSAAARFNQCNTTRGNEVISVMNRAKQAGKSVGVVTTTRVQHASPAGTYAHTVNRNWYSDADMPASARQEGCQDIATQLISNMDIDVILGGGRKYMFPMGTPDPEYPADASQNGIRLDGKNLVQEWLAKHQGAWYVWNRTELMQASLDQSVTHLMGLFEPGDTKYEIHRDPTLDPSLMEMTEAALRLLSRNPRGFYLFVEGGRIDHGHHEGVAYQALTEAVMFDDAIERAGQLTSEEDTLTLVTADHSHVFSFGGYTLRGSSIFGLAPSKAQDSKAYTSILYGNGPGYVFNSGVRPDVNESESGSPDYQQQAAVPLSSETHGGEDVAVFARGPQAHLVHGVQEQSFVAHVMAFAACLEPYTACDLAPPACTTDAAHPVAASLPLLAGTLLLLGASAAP
hIAP inh = human IAP inhibitors, primary screen, biochemical, luminescence, uHTS; purified IAP, CDP-Star luminescence, 30 min; 330,000 compounds, 0.12% hits; inhibition, % at 10 µM;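 active = inhibition reaching a set limit with compound at 10 µM in the primary screen, cut at about 35% in these data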
Each line names hits and unclear results; the compound was inactive in the other large screens.

Cn1cc(NC(=O)Nc2ccc(C(F)(F)F)cc2)c(C(F)(F)F)n1	mIAP act 2.9 (no result: bIAP activator, bIAP inhibitor)
OCc1nc2ccccc2n1C/C=C/c1ccccc1	bIAP activator 2.2
O=C(NC1CCCCC1)C1CC(=O)N(c2cccc([N+](=O)[O-])c2)C1 (stereo unspecified)	none
O=C1/C(=C\c2ccc(O)cc2)SC(=S)N1c1cccnc1	none
CCc1ccc(NC(=S)NC2CC3CCCC(C2)N3Cc2cccs2)cc1 (stereo unspecified)	mIAP act 5.7
CC(C)(C)NC(=O)C(c1ccc(F)cc1)N(Cc1ccccc1Cl)C(=O)c1ccn[nH]1 (stereo unspecified)	bIAP activator 2.1
CCCCNC(=S)Nc1ccc(C(F)(F)F)cc1	mIAP act 2.2
O=C(Nc1ccc2c(c1)CCC2)Nc1ccccc1F	mIAP act 2 (no result: bIAP activator, bIAP inhibitor)
Cc1ccc(NC(=O)Nc2ccc(F)cc2)cc1Cl	mIAP act 2.03
CCOc1ccc(NC(=O)Nc2ccc3c(c2)N(C)C(=O)CS3)cc1	mIAP act 2.3
O=C(NCCc1ccccc1)c1cc(-c2ccccc2)c(N2CCOCC2)s1	mIAP act 2.81 (no result: bIAP activator, bIAP inhibitor)
O=C(COC(=O)c1cn(-c2ccccc2)nc1-c1ccccc1)Nc1ncc(Cl)cc1Cl	none (no result: bIAP activator, bIAP inhibitor)
COc1ccc(OC)c(C(=O)NC(CC(N)=O)c2ccc(NCc3ccccn3)c([N+](=O)[O-])c2)c1 (stereo unspecified)	none (no result: bIAP activator, bIAP inhibitor)
C[C@H](CO)N1C[C@H](C)[C@@H](CN(C)S(=O)(=O)c2ccc(F)cc2)Oc2ccc(NC(=O)Nc3ccccc3)cc2C1=O	mIAP act 2.4 (no result: bIAP activator, bIAP inhibitor)
N#CCc1ccc(NC(=O)Nc2cccc3ccccc23)cc1	mIAP act 2.1 (no result: bIAP activator, bIAP inhibitor)
CC1CCCCC1NC(=O)C1CCC(CNS(=O)(=O)c2cccc3cccnc23)CC1 (stereo unspecified)	none (no result: bIAP activator, bIAP inhibitor)
C[C@@H]1CN([C@H](C)CO)C(=O)c2cc(NC(=O)C3CCCCC3)ccc2O[C@@H]1CN(C)Cc1ccc(C(F)(F)F)cc1	none (no result: bIAP activator, bIAP inhibitor)
O=C(Nc1ccccc1)NC1(C(=O)N2CCN(C(=O)c3ccco3)CC2)CCCCC1	bIAP activator 6.3
Cc1ccc(CNC(=O)CN(C)S(=O)(=O)c2ccc(F)cc2)cc1	none (no result: bIAP activator, bIAP inhibitor)
COC(=O)c1cccc(NC(=O)Nc2ccc(Cl)c(Cl)c2)c1	mIAP act 3.04
COc1ccc(C(=O)NC(C)C2CC3CCC2C3)c(OC)c1 (stereo unspecified)	none (no result: bIAP activator, bIAP inhibitor)
COC(=O)N/N=C/c1c(C)nn(-c2cccc(Cl)c2)c1Cl	bIAP activator 3
CCOc1cc(C(=O)N(C)CC(=O)Nc2cccc3ccccc23)ccc1OC	none (no result: bIAP activator, bIAP inhibitor)
COc1cccc(NC(=O)NCC2CCN(Cc3ccc(F)cc3)CC2)c1	none (no result: bIAP activator, bIAP inhibitor)
CC(/C=N/NC(=O)c1n[nH]c2c1CCC2)=C\c1ccccc1	none
CCOc1ccccc1NC(=S)N1C2CCC1CC(NC(=O)NC13CC4CC(CC(C4)C1)C3)C2 (stereo unspecified)	mIAP act 2.1
Cc1c(Cl)cccc1NC(=O)CCC(=O)N/N=C/c1ccc[nH]1	mIAP block 51
Cc1nc(SC(C)C(=O)NC2CCCC2)c2ccccc2n1 (stereo unspecified)	none (no result: bIAP activator, bIAP inhibitor)
COc1cc([C@@H]2c3cc4c(cc3[C@@H](O[C@@H]3O[C@@H]5CO[C@@H](C)O[C@H]5[C@H](O)[C@H]3O)[C@H]3COC(=O)[C@H]23)OCO4)cc(OC)c1O	none (no result: bIAP activator, bIAP inhibitor)
FC(F)Sc1ccc(NC(=S)NCc2ccccc2)cc1	mIAP act 2.1
COc1ccc(CN(CC2CCC(C(=O)O)CC2)C(=S)Nc2cccc(C)c2)cc1 (stereo unspecified)	bIAP activator 2.4
COc1ccc(C(C(=O)NC2CCCC2)N(Cc2cccs2)C(=O)c2ccn[nH]2)cc1OC (stereo unspecified)	bIAP activator 2.3
Fc1ccc(N2CCN(Cc3c[nH]c4ccccc34)CC2)cc1	hIAP inh 38 (no result: bIAP activator, bIAP inhibitor)
CC1CCN(c2ccccc2NC(=O)c2ccc(Br)o2)CC1	none (no result: bIAP activator, bIAP inhibitor)
C[C@H](CO)N1C[C@H](C)[C@@H](CN(C)C(=O)NC2CCCCC2)Oc2ccc(NC(=O)Nc3ccc(C(F)(F)F)cc3)cc2C1=O	mIAP act 2.3 (no result: bIAP activator, bIAP inhibitor)
Cn1c(CN2CCCC2)nc2cc(NC(=O)Nc3ccccc3)ccc21	bIAP activator 2.3
